B1: tRNA (parent)
chain: CUCUCGGUAGCCAAGUUGGUUUAAGGCGCAAGACUUUAAUUUAUCACUACGAAAUCUUGAGAUCGGGCGUUCGACUCGCCCCCGGGAGAUUUUUUCCUCGAGCAA

Fewer inactive variants are shown than the library holds. Bounds are passed on as bounds.

This is an account of results in the RNAGym collection of RNA variant scans (doi:10.1101/gad.245936.114).

Variants of B1 are the subject of this series. As to the kind of experiment: nonsense suppression (GFP-seq) (ratio to wild type); higher = more function; SUP4oc tRNA, yeast GFP reporter sort-seq. A digest of the protocol: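 Raffinose/galactose medium with 80 mg/L adenine was used to grow yeast carrying genome-integrated tRNA variants (~3% random-mutation library), RFP, and a galactose-driven GFP ochre reporter. Cells went into GFP/RFP bins, which were Illumina-sequenced, and variants with ≥100 reads and ≥30 cells were scored. Nonsense suppression (GFPSEQ) is the per-bin median GFP/RFP weighted by estimated cell share and expressed relative to the unmutated parent tRNA.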
With CACUCGGUAGCCAAGUUGGUUUAAGGCGCAAUAUUUUAAUUUAUCACUACGAAAUCUUGAGAUCGGGCGUUCGACUCGCCCCCGGGAGAUUUUUUCCUCGAGCAA, the nonsense suppression was at most 0.026.

Take CACUCGGUAGCCAAGUUGGUUUAAGGCGCAAGACUUUAAUUUAUCACUACGAAAUCUUGAGAUCGGGCGUUCGACUCGCUCCCGGGAGAUUUUUUCCUCGAGCAA: the nonsense suppression was determined as 0.0354.

For CCCUCGGUAGCGAAGUUGGUUUAAGGCGCAAGACUUUAAUUUAUCACUACGAAAUCUUGAGAUCGGGCGUUCGACUCGCCCCCGGGAGAUUUUUUCCUCGAGCAA, the nonsense suppression is at most 0.026.

Regarding CACUCGGUAGCCAAGUUGCUUUAAGGCGCAAGACUUUAAUUUAUCACUACGAAAUCUUGAGAUCGGGCGUUCGACUCGCCCCCGGGAGAUUUUUUCCUCGAGCAA, the nonsense suppression is at most 0.026.

As to CACUCGGUAGCCAAGUUGGUUUAAGGUGCAAGACUUUAAUUUAUCACUACGAAAUCUUGAGAUCGGGCGUUCGACUCGCCCCCGGGAGAUUUUUUCCUCGAGCAA, the nonsense suppression came out at 0.0357.

On to CCCUCGGUAGCCAAGUUGGUUUAAGGCGCAAGACUUUAAUUUAUCACUACGAAAUCUUGAGAUCGGGCGUUCGACUCGCCCCCGGGAGUUUUUUUCCUCGAGCAA, for which the nonsense suppression was at most 0.026.

On to CACUCGGUAGCCAAGUUGGUUUAAGGCGCAAGACUUUAAUUUAUCACUACGAAAUCUUGAAAUCGGGCGUUCGACUCGCCCCCGGGAGAUUUUUUCCUCGAGCAA, for which the nonsense suppression came to 0.0448.

With CACUCGGUAGCCAAGUUGGUUGAAGGCGAAAGAAUUUAAUUUAUCACUACGAAAUCUUGAGAUCGGGCGUUCGACUCGCCCCCGGGAGAUUUUUUCCUCGAGCAA, the nonsense suppression was determined as 0.221.

In the case of CCCUCGGUAGCCAAGUUGGUUUAAGGCGCAGGACUUUAAUUUAUCACUACGAAAUCUUGAGAUCGGGCGUUCGACUCGCCCCCGGGAGAUUUUUUCCUCGAGCAA, the nonsense suppression was 0.0356.

CCCUCGGUAGCCAAGUUGGUUUAAGGAGCAAGACUUUAAUUUAUCACUACGAAAUCUUGAGAUCGGGCGUUCGACUCGCCCUCGGGAGAUUUUUUCCUCGAGCAA: the nonsense suppression was at most 0.026.

CCCUCGGUAGCCAAGUUGGUUUAAGGCGCUGGACUUUAAUUUAUCACUACGAAAUCUUGAGGUCGGACGUUCGACUCGCCCCCGGCAGAUUUUUUCCUCGAGCAA: the nonsense suppression was at most 0.026.

As for CCCUCGGUCGCCAAGUUGGUUUAAGGCGCAAGACUUUAAUUUAUCACUACGAAAUCUUGAGAUCGGGCGUUCGAAUCGCCCCCGGGAGAUUUUUUCCUCGAGCAA, the nonsense suppression turned out to be 0.038.

CACUCGGUAGCCAAGUUGGUUUAAGGCGCAAGAGUUUAAUUUAUCACUACGAAAUCUUGAGAUCGGGCGUUCGACUCGCCCCCGCGAGCUUUUUUCCUCGAGCAA: the nonsense suppression turned out to be 0.25.

Consider CCCUCGGUAGCCAUGUUGGUUUAAGGCGCAAGACUUUAAUUUAUCACUACGAAAUCCUGAGAUCGGGCGUUCGACUCGCCCCCGGGAGAUUUUUUCCUCGAGCAA, for which the nonsense suppression was at most 0.026.

For the variant CACUCGGUAGCCAAGUUGGUUUAAGGCGCAAGAUUUUAAUUUAUCACUACGAAAUCUUGAGAUCGGGCGUUCGACUCGCCCCCGGGAGAUUUUUUCCUCGAGCAA, the nonsense suppression was at most 0.026.

With CACUCGGUAGCCAAGUUGGUUUAAGGCGCAAGAAUUUAAUUUAUCACUACGAAAUCUUGAGAUCGGGCGUUCGACUCUCCCCCGGUAGAUUUUUUCCUCGAGCAA, the nonsense suppression is at most 0.026.

Consider CACUCGGUAGCCAAGUUGGUUUAAGGCGCAAGACUUUAAUUUAUCACUACGAAAUCUUGAGAUCGGGCGUUCGACUCGCCCCCAGGAGGUUUUUUCCUCGAGCAA, for which the nonsense suppression was at most 0.026.

For CACCCGGUAGCCAAGCUGGUUUAAGGCGCAAGACUUUAAUUUAUCACUACGAAAUCUUGAGAUCGGGCGUUCGACUCGCCCCCGGGAGAUUUUUUCCUCGAGCAA, the nonsense suppression amounted to 0.0971.

As to CCCUCGGUAGCCAAGUUGGUUUAAGGCGCAAGACUUUAAUUUAUCACUACGAAAUUUUGAGAUCGGGCGUUCGACUCGCCCCCGGGAGAUUUUUUCCUCGAGCAA, the nonsense suppression is at most 0.026.

Regarding CCCUCGGUAGCCAAGUUGGUUUAAGGCGCAAGACUUUAAUUUAUCACUACGAAAUAUUGAGAUCGGGCGUUCGACUCGCCCCCGGGAGAUUUUUUCCUCGAGCAA, the nonsense suppression was at most 0.026.

For CCCUCGGUAGCCAAGUUGGUUUAAGGCGCAAGACUUUAAUUUAUCACUACGAAAUGUUGAGAUCGGGCGUUCGACUCGCCCCCGGGAGAUUUUUUCCUCGAGCAA, the nonsense suppression was at most 0.026.

With CACACGAUAGCCAAGUUGGUUUAAGGCGCAAGACUUUAAUUUAUCACUACGAAAUCUUGAGAUCGGGCGUUCGACUCGCCCCCGGGAGAUUUUUUCCUCGAGCAA, the nonsense suppression is at most 0.026.

CACUCGGUAGCCAAGUUGGUUUAAGGCGCAAGACUUUAAUUUAUCACUACGAAACCUUGAGAUCGGGCGUUCGACUCGCCCCCGGGAGAUUUUUUCCUCGAGCAA: the nonsense suppression turned out to be 0.0451.

On to CACUCGGUAGCCAAGUUGGUUUAAGGCGCAAGACUUUAAUUUAUCACUACGAAAUCUUGAGACCGGGCGUUCGACUCGCCCCCUGGAGAUUUUUUCCUCGAGCAA, for which the nonsense suppression is at most 0.026.

Turning to CACUCGGUAGCCAAGUUGGUUUAAGGCGCAAGACUUUAAUUUAUCACUACGAAAUCUUGAGAUCGGGCGUUCGACUCGCCCCCGGAAGAUUUUUUCCUCGAGCAA, the nonsense suppression was at most 0.026.

With CACUCGGUAGCCAAGUUGGUUUAAGGUGCAGGACUUUAAUUUAUCACUACGAAAUCCUGAGAUCGGGCGUUCGACUCGCCCCCGGGAGAUUUUUUCCUCGAGCAA, the nonsense suppression was at most 0.026.

Regarding CCCUCGGUAGCCAAGUUGGUUUGAGGCGCAAGACUUUAAUUUAUCACUACGAAAUCUUGAGCUCGGACGUUCGACUCGCCCCCGGGAGAUUUUUUCCUCGAGCAA, the nonsense suppression was at most 0.026.

For CCCUCGGUAGCCUAGUUGGUUUAAGGCGCAAGACUUUAAUUUAUCACUACGAAAUCUUGAGAUCGGGCGUUCGACUCGCCCCCGGGAGAUUUUUUCCUCGAGCAA, the nonsense suppression amounted to 0.0357.

In the case of CCCUCGGUAGCCAAGUUGGUUUAGGGCGCACGACUUUAAUUUAUCACUACGAAAUCUUGCGAUCGGGCGUUCGACUCGCCCACGCGAGAUUUUUUCCUCGAGCAA, the nonsense suppression is at most 0.026.

On to CCCUCGGUAGCCAAGUUGGUUUAAGGCGCAAGACUUUAAUUUAUCACUACGAAAUCUUGCGAUCGGGCGUUCGACUCGCCCCCGGGAGAUUUUUUCCUCGAGCAA, for which the nonsense suppression is 0.0359.

As for CCCUCGGUAGCCAAGUUGGUUUAAGGCGCAAGACUUUAAUUUAUCACUACGAAAUCUUGUGAUCGGGCGUUCGACUCGCCCCCGGGAGAUUUUUUCCUCGAGCAA, the nonsense suppression worked out at 0.194.

Consider CCUUCGGUAGCUAAAUUGGUUUAAGGCGCAAGACUUUAAUUUAUCACUACGAAAUCUUGAGAUCGGGCGUUCGACUCGCCCCCGGGAGAUUUUUUCCUCGAGCAA, for which the nonsense suppression is at most 0.026.

On to CCCUAGGUAGCCAAGUUGGUUUAAGGCGCAAGACUUUAAUUUAUCACUACGAAAUCUUGAGAUCGGGCGUUCGACUCGCCCCCGGGAGAUUUUUUCCUCGAGCAA, for which the nonsense suppression was at most 0.026.

As for CCCUGGGUAGCCAAGUUGGUUUAAGGCGCAAGACUUUAAUUUAUCACUACGAAAUCUUGAGAUCGGGCGUUCGACUCGCCCCCGGGAGAUUUUUUCCUCGAGCAA, the nonsense suppression is at most 0.026.

As to CACUCGGUAGCCAAGUUGGUUUAAGGCGUAAGACUUUAAUUUAUCACUACGAAAUCUUGAGAUCGGGCGUUCGACUCGCCCCCGGGAGAUUUUUUCCUCGAGCAA, the nonsense suppression is 0.0437.

CCCUCGGUAGCCAAGUUGGUUUAAGGCGCAAGACUUUAAUUUAUCACUACGAAAUCUUGAGAUCGGGCGUUCGACUCGCCCCCGGGAGAUUUUUUCCUCGAGCAA: the nonsense suppression amounted to 0.185.

CACUCGGUAGCCAAAUUGGUUUAAGGCGCAAGACUUUAAUUUAUCACUACGAAAUCUUGAGAUCGCGCGUUCGACUCGCCCCCGUGAGAUUUUUUCCUCGAGCAA: the nonsense suppression is at most 0.026.

With CACGCGGUAGCCAAGUUAGUUUAAGGCGCAAGACUUUAAUUUAUCACUACGAAAUCUUGAGAUCGGGCGUUCGACUCGCCCCCGGGAGAUUUUUUCCUCGAGCAA, the nonsense suppression was at most 0.026.

In the case of CACUCGGUAGCCAAGUUGGUUUAAGGCGCAAGACUUUAAUUUAUCACUACGAAAUCUUGAGAUCCGGCGUUCGACUCGCCCCCGGGAGAUUUUUUCCUCGAGCAA, the nonsense suppression is at most 0.026.

Regarding CCCUCGGUAGCCAAGUUGGUUUAAGGCGCAAGACUUUAAUUUAUCACUACGAAAUCUUGCGAUCGGGCGUUCGAUUCGCCCCCGGGAGAUUUUUUCCUCGAGCAA, the nonsense suppression was at most 0.026.

For the variant CCCUAGGUAGCCAAGUUGGUUUAAGGCGCAAGACUUUAAUUUAUCACUACGAAAUCUUGAGAUCGGGCGUUCGAUUCGCCCCAGGGAGAUUUUUUCCUCGAGCAA, the nonsense suppression was at most 0.026.

Regarding CCCUCGGUAGCCAAGUUGGUUUACGGCGCAAGACUUUAAUUUAUCACUACGAAAUCUUGAGAUCGGGCGUUCGACUCGCCCCCGGGAGAUUUUUUCCUCGAGCAA, the nonsense suppression is 0.0326.

CACUCGGUAGCCAAGUUGGUUUAAGGCGAAAGACUUUAAUUUAUCACUACGAAAUAUUGUGAUCGGGCGUUCGACUCGCCCCCGGGAGAUUUUUUCCUCGAGCAA: the nonsense suppression is at most 0.026.

For CACUCGGUAGCCAAGUUGGUUUAAGGCGCAAGACUUUAAUUUAUCACUACGAAAUCUUGAGAUCGGGUGUUCGACUCGCCCCCGGGAGAUUUUUUCCUCGAGCAA, the nonsense suppression stood at 0.18.

Turning to CACGCGGUAGCCAAGUUGGUUUAAGGCGCAAGACUUUAAUUUAUCACUACGAAAUCUUGAGAUCGGGCGUUCGACUCGCCCCCGGGAGAUUUUUUCCUCGAGCAA, the nonsense suppression was 0.203.

Take CACACGGUAGCCAAGUUGGUUUAAGGCGCAAGACUUUAAUUUAUCACUACGAAAUCUUGAGAUCGGGCGUUCGACUCGCCCCCGGGAGAUUUUUUCCUCGAGCAA: the nonsense suppression worked out at 0.0323.

As for CACUCGGUAGCCAAGUUGGUUUAAGGCGCAAGACUUUAAUUUAUCACUACGAAAUCUUGAGAUCGGGCGUUCGACUCGCCUCCGGGAGAUUUUUUCCUCGAGCAA, the nonsense suppression was 0.0376.

Take CCCUCGGUAGCCAAGUUGGUUUAAGGCGCAAGACUUUAAUUUAUCACUACGAAAUCUUGAGAUCGGGCGUUCGAUUCGCCCCCGGGAGAUUUUUUCCUCGAGCAA: the nonsense suppression was found to be 0.206.

With CCCUCGGUAGCGAAGUUGGUUUACGGCGCAAGACUUUAAUUUAUCACUACGAAAUCUUGAGUUCGGGCGUUCGACUCGACCCCGGGAGAUUUUUUCCUCGAGCAA, the nonsense suppression was at most 0.026.

Turning to CCCUCGGUAGCCAAGUUGGUUUAAGGCGCAGGACUUUAAUUUAUCACUACGAAAUCUUGAGAUCGGGCGUUUGACUCGCCCCCGGGAGAUUUUUUCCUCGAGCAA, the nonsense suppression was at most 0.026.

In the case of CCCUCGGUAGCCAAGUUGGUUUGAGGCGCAAGACUUUAAUUUAUCACUACGAAAUCUUGAGAUCGGGCGUUCGACUCGCCCCCGGGAGAUUUUUUCCUCGAGCAA, the nonsense suppression is 0.0274.

Turning to CCCUCGGUAGCCUAGUUGGUUUAAGGCGCAAGACUUUAAUUUAUCACUACGAAAUCUUGAGAUCGGGCGUUAGACUCGCCCCCGGGAGAUUUUUUCCUCGAGCAA, the nonsense suppression is at most 0.026.

For CCCUCGGUAGCCAAGUUGGUUUAAGGCGCAAGACUUUAAUUUAUCACUACGAAAUCUUGAGAUCGGGUGUUCGACUCGCCCCCGGGGGAUUUUUUCCUCGAGCAA, the nonsense suppression was 1.13.

As for CACUCGGUAGCCAAGUUGGUUUAAGGCGCAAGACUUUAAUUUAUCACUACGAAAUCUUGAGAUCGGGCGUUCAACUCGCCCCCGGGAGAUUUUUUCCUCGAGCAA, the nonsense suppression was 0.0508.
